# BB579 growth dn = chemicals that inhibit yeast BB579 growth in restrictive medium (lifespan-shortening candidates) | AID 804 | actives 0.51% (n = 140,000) | inhibition, % at 10 µM | S. cerevisiae BB579 growth, OD615, 48 h;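 active means inhibition above a set limit, 3 SD over the mean compound inhibition, cut at about 44% in these data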
#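 controls = amphotericin B 10 µg/mL, positive | assay system = DeaD yeast strain BB579 | schedule = 48 h compound exposure at 30 °C after 4 h preincubation | detection = OD615 turbidity measurement | medium = restrictive CSMM-D medium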
# WT yeast gro inh = growth inhibition of WT yeast, mitochondrial fusion screen; inhibition, % at 10 µM; mitochondrial fusion phenotypic screen, WT strain; AID 1362; actives 2.1% (n = 190,000); in the data active means inhibition above about 58%; tested in S. cerevisiae
# Yeast life ext = extends the lifespan of yeast. S. cerevisiae growth with nicotinamide, OD615; deaD strain in restrictive glucose medium. inhibition of the nicotinamide effect, % at 10 µM. actives 0.68% (n = 130,000);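 active means inhibition above a set limit, placed 3 SD over the median of all compounds, cut at about 26% in these data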;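 further: 0% = nicotinamide-treated wells and 100% = cells grown without nicotinamide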
#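 assay system = DeaD-strain S. cerevisiae | measured by = absorbance at 615 nm | probe or stimulus = nicotinamide 1.5 mM | buffer or medium = CSMM-D glucose medium, restrictive | times = 48 h at 30 °C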
# RAM inhibit = blocks the yeast RAM network | AID 868 | S. cerevisiae dse1pr::URA3 reporter, 5-FOA growth OD615, 2 d; analog-sensitive cbk1-as2 kinase mutant strain | actives 1.8% (n = 190,000) | inhibition, % at 50 µM;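 active means inhibition above a set limit, 3 SD over mean compound inhibition, cut at about 8.4% in these data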;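 further: 0% = DMSO-only wells with no growth and 100% = 10 µM 1-NA-PP1 full growth; inhibition rescues growth on 5-FOA so higher OD means more RAM inhibition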
# Active calls of the source: *; x = no result given. A selection: hits, their analogues and other compounds. The true share with any hit is near 4.3%.
SMILES,BB579 growth dn,WT yeast gro inh,Yeast life ext,RAM inhibit
CC1CCCN(S(=O)(=O)c2coc(C(N)=O)c2)C1 (centres undefined),-18,2,-5,-1
O=C(C[n+]1ccccc1)c1ccc(-c2ccccc2)cc1,x,10,x,1
CCN(CC)S(=O)(=O)c1ccc(C(=O)N2CCCCC2)cc1,-46,7,-2,1
CN1CCN(C2=Cc3ccc(Cl)cc3Sc3ccc(F)cc32)CC1,86*,51,x,2
Cc1ccc(-n2c(C)cc(C3=NNC(=NC4CC4)SC3)c2C)cc1C,-26,78*,-6,1
O=C(CSc1nncn1-c1ccccc1)NC1CCCCC1,x,-3,x,1
Cc1nc(C)c(-c2csc(Nc3ccc(F)cc3)n2)s1,x,73*,x,1
Cc1nc(NC(=O)c2ccccc2)sc1-c1csc(Nc2cccc(F)c2)n1,-101,80*,-8,3
Cc1ccnc(N2CCC(C(=O)Nc3cccc(C(F)(F)F)c3)CC2)n1,-33,8,-22,1
O=C(OCc1cccs1)c1ccccc1NS(=O)(=O)c1ccc2c(c1)OCCO2,-40,25,1,7
CCOC(=O)C1=C(c2ccccc2)N=C2SCC(=O)N2C1c1ccc2c(c1)OCO2 (centres undefined),-57,60*,-10,5
O=C(Nc1ccccn1)c1csc2c1CCCC2,x,72*,x,0
CC(=O)NC(CC(=O)Nc1nc(C)cs1)c1ccccc1 (centres undefined),x,3,x,2
COc1ccc(-c2nc(-c3ccccc3)nc(N3CCN(C)CC3)c2C#N)cc1,-77,0,-25,1
COc1ccccc1-c1nc2cc3ccccc3cc2nc1-c1ccccc1,-57,52,4,11*
Cc1cccc(-n2c(CNC(=O)c3ccc(S(=O)(=O)N(C)C)cc3)nnc2SCC(=O)Nc2ccc(F)cc2)c1,-42,1,-1,0
O=C(Oc1ccc2ccccc2c1Br)N1CCCCCC1,-52,71*,-15,1
Cc1nc(C(F)(F)F)c(C(=O)N/N=C(\N)c2cccnc2)s1,x,-6,x,2
COc1ccccc1C(=O)n1nc(-c2ccccc2)nc1NCc1ccco1,-70,83*,-12,7
CCNC(=O)/C(C#N)=C/c1c(N2CCN(Cc3ccc4c(c3)OCO4)CC2)nc2c(C)cccn2c1=O,-2,-1,-2,2
CCNC(=O)NC(=O)C(C)OC(=O)CNS(=O)(=O)c1c(Cl)cc(Br)cc1Cl (centres undefined),x,-10,x,2
O=c1c2ccccc2sn1-c1ccc(S(=O)(=O)N2CCCC2)cc1,-9,-3,0,4
CCN(CC)c1nc(-c2ccccc2)nc2c1sc(=S)n2CC,x,5,x,9.8*
CSCCC(NC(N)=O)C(=O)Nc1ccc2ccccc2c1 (centres undefined),x,-14,x,2
CC(C)(C)c1ccc(S(=O)(=O)Nc2ccc(Cc3ccncc3)cc2)cc1,-15,59*,4,0
SMILES,BB579 growth dn,WT yeast gro inh,Yeast life ext,RAM inhibit
O=C1NN=C(c2ccc(Br)cc2)CC1c1ccc(Cl)cc1 (centres undefined),x,58*,x,0
O=C(C(=O)N1CCN(c2cccc(Cl)c2)CC1)c1c[nH]c2ccccc12,x,30,x,1
COc1ccc(NC(=O)Nc2cccc([N+](=O)[O-])c2)cc1Cl,-24,79*,-2,3
O=C1CCCC2=C1C(c1cccc(O)c1)c1c(ccc3ncccc13)N2 (centres undefined),x,5,x,0
Cn1c(Oc2ccc(F)cc2)c(C=O)c2ccccc21,x,-1,x,1
Cc1cccc(OCCn2cc(/C=N/NC(=O)c3ccncc3)c3ccccc32)c1,54*,10,-8,0
O=C(CSc1nc2ccccc2s1)Nc1ccc(N2CCOCC2)c(Cl)c1,-40,-8,-7,5
O=Cc1c(Cl)nc2ccccn12,x,-14,x,4
CN(C)S(=O)(=O)c1cccc(C(=O)NCC2CCCO2)c1 (centres undefined),-30,97*,-14,1
Cc1ccc(NNC(=O)C(O)(c2cccc(C(F)(F)F)c2)c2cccc(C(F)(F)F)c2)cc1,-53,83*,8,3
COc1cc(OC)nc(Oc2ccccc2C(=O)Oc2ccc(Cl)cc2)n1,-83,68*,4,7
Clc1ccc(CNc2nc(CN3CCOCC3)nc3scc(-c4ccccc4)c23)cc1,-26,79*,1,1
O=[N+]([O-])c1cc(S(=O)(=O)N2CCCCC2)ccc1NCCN1CCOCC1,x,10,x,1
CCCOC(=O)c1ccc(Oc2cn[nH]c2-c2ccc(OCC)cc2O)cc1,64*,-12,-26,3
O=C(CN1CCc2ccccc2C1)NCC(=O)Nc1ccc(F)cc1,x,8,x,2
NC(=O)c1ccc(N2CCN(S(=O)(=O)c3ccccc3)CC2)c([N+](=O)[O-])c1,x,5,x,6
CNS(=O)(=O)c1cccc(C(=O)OCC(=O)Nc2ccc(OC)cc2[N+](=O)[O-])c1,x,-3,x,4
COc1cccc2c1C(=O)c1c(O)c3c(c(O)c1C2=O)C[C@@](O)(C(=O)CO)C[C@@H]3O[C@H]1C[C@H](N)[C@H](O)[C@H](C)O1,28,59*,-2,1
O=C(COC(=O)Cc1ccsc1)Nc1ccc(Cl)c(S(=O)(=O)N2CCOCC2)c1,-18,-8,5,1
Cc1cc(=O)oc(C)c1C(=O)Nc1ccc2nsnc2c1,-25,94*,-25,2
O=C(Nc1ccc(-c2nc3ccccc3[nH]2)cc1)c1ccc(N2C(=O)CCC2=O)cc1,4,-2,-2,9.1*
O=[N+]([O-])c1ccc2[nH]c3c(c2c1)CCCC3,x,9,x,0
CCc1ccc(OCCNC(=O)c2ccccc2SCc2ccccc2)cc1,-30,37,-2,8.8*
CC(=O)OCCNc1cc(N2CCN(C)CC2)c2noc3c2c1C(=O)c1ccccc1-3,-44,45,1,10*
CC(C)Oc1ccc(C(=O)NC2(C(F)(F)F)NC(=O)N(CCCc3ccccc3)C2=O)cc1 (centres undefined),-43,65*,2,0
SMILES,BB579 growth dn,WT yeast gro inh,Yeast life ext,RAM inhibit
CCc1cccc(C)c1NC(=S)NCCc1c(C)[nH]c2ccc(C)cc12,45*,62*,2,7
C=CCn1c(C2CCCCC2)n[nH]c1=S,x,4,x,2
COc1ccc(Cl)cc1NC(=O)c1ccccc1C,-38,-25,x,1
C/[N+]([O-])=C\C1C(=O)CC(C)(C)CC1=O,x,0,x,2
CCOc1cc(/C=N/N=C(N)N)ccc1OCc1ccc(Cl)cc1,-34,52,-4,9.8*
CC(=O)c1ccc(OCc2ccc(C(=O)c3ccccc3)cc2)cc1,x,23,x,3

# High-throughput results from PubChem.
